Measured values gathered from unrelated publications.
Protocols differ between the studies behind these lines.
Target: Angiopoietin-1 receptor (TEK, Homo sapiens, UniProt Q02763)

With `COc1ccc2[nH]c3c4[nH]c5ccc(OC)cc5c4c4c(c3c2c1)C(=O)NC4=O` the remaining binding was 100% (binding; competition with immobilised ligand; 1 µM).
The remaining signal of `C#Cc1cnc(Nc2ccnc(CO)c2)nc1Nc1ccccc1S(C)(=O)=NC#N` (centres unmarked) is reported as 46% (cell-free assay; 1 µM).
With `COc1ccc2oc(-c3ccc4nc(N)oc4c3)c/c(=N\c3ccccc3NC(=O)CCN)c2c1` the remaining signal was 87% (cell-free assay; 1 µM).
For `N#Cc1ccc(NC(=O)Nc2ccccc2)cc1`, the remaining binding was 98% (cell-free assay; competition with immobilised ligand; 25 µM).
For `C=CC(=O)N1CCC([C@@H]2CCNc3c(C(N)=O)c(-c4ccc(Oc5ccccc5)cc4)nn32)CC1`, the inhibition was 0% (cell-free assay; 1 µM).
The remaining binding of `C[C@H]1CC[C@H](n2c3cnccc3c3cnc(Nc4ccc5c(n4)CCN(C(=O)CO)C5)nc32)CC1` is reported as 92% (cell-free assay; competition with immobilised ligand; 1 µM).
`CC#CC(=O)N1CCC[C@H]1c1nc(-c2ccc(C(=O)Nc3ccccn3)cc2)c2c(N)nccn12` gave an inhibition of 0% (enzyme activity; inhibitor; 1 µM).
The remaining binding of `CCCCC(=O)Nc1ccc(-c2ccc3ncn(CCC)c(=O)c3c2)cn1` is reported as 94% (binding; competition with immobilised ligand; 0.5 µM).
